Source: ChEMBL document CHEMBL2434820, “Design, synthesis, and biological evaluation of novel 2-ethyl-5-phenylthiazole-4-carboxamide derivatives as protein tyrosine phosphatase 1B inhibitors with improved cellular efficacy” (Eur J Med Chem, 2013)
Active and inactive are the calls of the source. The calls are words filed in the database; no cut-off is given here.

Key:
[1] = target: T1, M-phase inducer phosphatase 2 (Homo sapiens, UniProt P30305); test: Inhibition of CDC25B (unknown origin)
T1 sequence (P30305 whole entry): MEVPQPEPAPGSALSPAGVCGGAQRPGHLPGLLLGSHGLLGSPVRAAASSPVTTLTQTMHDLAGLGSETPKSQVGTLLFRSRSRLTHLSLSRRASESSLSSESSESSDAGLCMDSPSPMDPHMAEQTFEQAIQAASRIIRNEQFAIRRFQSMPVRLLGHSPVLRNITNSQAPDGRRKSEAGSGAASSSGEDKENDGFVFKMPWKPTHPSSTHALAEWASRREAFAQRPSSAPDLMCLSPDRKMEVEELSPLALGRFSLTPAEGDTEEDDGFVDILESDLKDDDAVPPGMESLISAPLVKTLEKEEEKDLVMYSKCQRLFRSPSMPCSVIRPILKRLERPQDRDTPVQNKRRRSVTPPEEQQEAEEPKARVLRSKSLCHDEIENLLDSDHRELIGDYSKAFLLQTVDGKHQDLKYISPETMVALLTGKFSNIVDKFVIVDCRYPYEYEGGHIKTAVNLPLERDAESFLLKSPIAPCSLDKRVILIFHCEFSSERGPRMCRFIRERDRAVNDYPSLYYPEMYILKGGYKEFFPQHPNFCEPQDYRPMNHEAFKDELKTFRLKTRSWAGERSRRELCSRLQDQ

[2] = target: Receptor-type tyrosine-protein phosphatase F (Homo sapiens, UniProt P10586); test: Inhibition of LAR (unknown origin)
[3] = target: Tyrosine-protein phosphatase non-receptor type 6 (Homo sapiens, UniProt P29350); test: Inhibition of SHP-1 (unknown origin)
[4] = target: T2, Tyrosine-protein phosphatase non-receptor type 1 (Rattus norvegicus) (UniProt P20417); test: Inhibition of PTP1B in rat L6 cells assessed as insulin-induced Akt phosphorylation preincubated for 2 hrs followed by insulin challenge for 10 mins by Western blotting analysis; format: cell-based
T2 sequence (whole entry): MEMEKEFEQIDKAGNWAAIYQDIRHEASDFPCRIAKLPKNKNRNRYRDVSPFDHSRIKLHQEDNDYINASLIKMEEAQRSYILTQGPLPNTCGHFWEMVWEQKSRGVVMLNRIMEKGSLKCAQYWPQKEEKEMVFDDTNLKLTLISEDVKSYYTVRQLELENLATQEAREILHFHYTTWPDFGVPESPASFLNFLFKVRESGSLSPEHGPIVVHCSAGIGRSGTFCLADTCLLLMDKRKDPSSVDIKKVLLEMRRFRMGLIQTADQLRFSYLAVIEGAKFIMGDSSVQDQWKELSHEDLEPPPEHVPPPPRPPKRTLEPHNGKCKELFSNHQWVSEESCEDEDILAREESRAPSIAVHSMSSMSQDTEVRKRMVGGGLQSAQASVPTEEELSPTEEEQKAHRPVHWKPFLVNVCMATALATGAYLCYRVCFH
Method in brief: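 Rat L6 myoblasts were differentiated in DMEM with 2% FBS and used as myotubes 5–7 days later. They were serum-starved 2 h, treated with compound 2 h (0.2% DMSO vehicle), then given 10 nM insulin for 10 min. Lysates were run on 8% SDS-PAGE and immunoblotted for phospho-Akt (Ser473), with β-actin as loading control.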

[5] = target: T2, Tyrosine-protein phosphatase non-receptor type 1 (Rattus norvegicus); test: Inhibition of PTP1B in rat L6 cells assessed as insulin-stimulated 2-deoxy-[3H]-deoxy-glucose uptake at 20 uM preincubated for 2 hrs followed by insulin challenge for 30 mins; format: cell-based
Method in brief: (§1)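 Differentiated L6 myotubes were serum-starved 2 h, treated with compound, then stimulated with 10 nM insulin for 30 min. Cells were washed in HEPES-buffered saline, pH 7.4, and incubated 15 min with 2-deoxy-[3H]-glucose. After ice-cold PBS washes they were lysed in 0.1% Triton X-100 and radioactivity was counted. Data are averages of at least three independent replicates.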

[6] = target: T2, Tyrosine-protein phosphatase non-receptor type 1 (Rattus norvegicus); test: Inhibition of PTP1B in rat L6 cells assessed as insulin-stimulated 2-deoxy-[3H]-deoxy-glucose uptake at 10 uM preincubated for 2 hrs followed by insulin challenge for 30 mins; format: cell-based; method in brief: as §1
[7] = target: T2, Tyrosine-protein phosphatase non-receptor type 1 (Rattus norvegicus); test: Inhibition of PTP1B in rat L6 cells assessed as insulin-stimulated 2-deoxy-[3H]-deoxy-glucose uptake preincubated for 2 hrs followed by insulin challenge for 30 mins; format: cell-based; method in brief: as §1
[8] = target: T2, Tyrosine-protein phosphatase non-receptor type 1 (Rattus norvegicus); test: Inhibition of PTP1B in rat L6 cells assessed as insulin-induced Akt phosphorylation at 20 uM preincubated for 2 hrs followed by insulin challenge for 10 mins by Western blotting analysis in presence of wortmannin; format: cell-based
Method in brief: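 Differentiated L6 myotubes were pretreated with 250 nM wortmannin to block PI3K. They then received 20 μM compound for 2 h and were stimulated with or without 10 nM insulin. Akt phosphorylation was read by immunoblot of lysates with anti-phospho-Akt (Ser473).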

Homo sapiens = species on record: Homo sapiens; test: Selectivity ratio of IC50 for TCPTP (unknown origin) to IC50 for GST-tagged PTP1B (unknown origin)
[9] = target: T3, Tyrosine-protein phosphatase non-receptor type 2 (Homo sapiens, UniProt P17706); test: Inhibition of TCPTP (unknown origin)
T3 sequence (P17706 whole entry): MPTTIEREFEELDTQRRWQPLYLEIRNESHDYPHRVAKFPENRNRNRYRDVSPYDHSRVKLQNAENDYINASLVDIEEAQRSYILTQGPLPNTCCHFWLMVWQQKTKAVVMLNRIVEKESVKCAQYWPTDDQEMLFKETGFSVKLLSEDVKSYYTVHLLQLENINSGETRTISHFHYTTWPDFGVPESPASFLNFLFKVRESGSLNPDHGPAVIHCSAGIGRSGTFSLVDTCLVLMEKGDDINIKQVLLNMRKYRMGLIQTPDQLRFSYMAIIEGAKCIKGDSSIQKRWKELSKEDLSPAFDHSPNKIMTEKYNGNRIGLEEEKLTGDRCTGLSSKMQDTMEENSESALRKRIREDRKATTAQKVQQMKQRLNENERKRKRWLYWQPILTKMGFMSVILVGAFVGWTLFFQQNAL

Chain of Tyrosine-protein phosphatase non-receptor type 6 (P29350 whole entry): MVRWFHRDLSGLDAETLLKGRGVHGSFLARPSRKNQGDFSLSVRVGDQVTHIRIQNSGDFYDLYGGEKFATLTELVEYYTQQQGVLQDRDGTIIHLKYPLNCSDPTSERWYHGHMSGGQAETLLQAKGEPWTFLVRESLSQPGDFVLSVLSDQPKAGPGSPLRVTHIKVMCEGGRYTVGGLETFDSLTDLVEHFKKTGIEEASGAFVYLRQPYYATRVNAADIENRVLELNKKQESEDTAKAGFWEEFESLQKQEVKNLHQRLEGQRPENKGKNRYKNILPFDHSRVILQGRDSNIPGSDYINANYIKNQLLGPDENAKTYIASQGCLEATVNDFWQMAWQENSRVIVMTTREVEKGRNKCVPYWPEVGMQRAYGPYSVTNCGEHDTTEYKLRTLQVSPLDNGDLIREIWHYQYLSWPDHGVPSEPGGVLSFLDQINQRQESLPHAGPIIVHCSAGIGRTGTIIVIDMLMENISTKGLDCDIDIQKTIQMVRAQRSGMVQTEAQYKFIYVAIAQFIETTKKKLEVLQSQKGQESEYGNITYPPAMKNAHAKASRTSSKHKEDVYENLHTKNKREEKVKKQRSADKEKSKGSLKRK
Chain of Receptor-type tyrosine-protein phosphatase F (P10586 whole entry): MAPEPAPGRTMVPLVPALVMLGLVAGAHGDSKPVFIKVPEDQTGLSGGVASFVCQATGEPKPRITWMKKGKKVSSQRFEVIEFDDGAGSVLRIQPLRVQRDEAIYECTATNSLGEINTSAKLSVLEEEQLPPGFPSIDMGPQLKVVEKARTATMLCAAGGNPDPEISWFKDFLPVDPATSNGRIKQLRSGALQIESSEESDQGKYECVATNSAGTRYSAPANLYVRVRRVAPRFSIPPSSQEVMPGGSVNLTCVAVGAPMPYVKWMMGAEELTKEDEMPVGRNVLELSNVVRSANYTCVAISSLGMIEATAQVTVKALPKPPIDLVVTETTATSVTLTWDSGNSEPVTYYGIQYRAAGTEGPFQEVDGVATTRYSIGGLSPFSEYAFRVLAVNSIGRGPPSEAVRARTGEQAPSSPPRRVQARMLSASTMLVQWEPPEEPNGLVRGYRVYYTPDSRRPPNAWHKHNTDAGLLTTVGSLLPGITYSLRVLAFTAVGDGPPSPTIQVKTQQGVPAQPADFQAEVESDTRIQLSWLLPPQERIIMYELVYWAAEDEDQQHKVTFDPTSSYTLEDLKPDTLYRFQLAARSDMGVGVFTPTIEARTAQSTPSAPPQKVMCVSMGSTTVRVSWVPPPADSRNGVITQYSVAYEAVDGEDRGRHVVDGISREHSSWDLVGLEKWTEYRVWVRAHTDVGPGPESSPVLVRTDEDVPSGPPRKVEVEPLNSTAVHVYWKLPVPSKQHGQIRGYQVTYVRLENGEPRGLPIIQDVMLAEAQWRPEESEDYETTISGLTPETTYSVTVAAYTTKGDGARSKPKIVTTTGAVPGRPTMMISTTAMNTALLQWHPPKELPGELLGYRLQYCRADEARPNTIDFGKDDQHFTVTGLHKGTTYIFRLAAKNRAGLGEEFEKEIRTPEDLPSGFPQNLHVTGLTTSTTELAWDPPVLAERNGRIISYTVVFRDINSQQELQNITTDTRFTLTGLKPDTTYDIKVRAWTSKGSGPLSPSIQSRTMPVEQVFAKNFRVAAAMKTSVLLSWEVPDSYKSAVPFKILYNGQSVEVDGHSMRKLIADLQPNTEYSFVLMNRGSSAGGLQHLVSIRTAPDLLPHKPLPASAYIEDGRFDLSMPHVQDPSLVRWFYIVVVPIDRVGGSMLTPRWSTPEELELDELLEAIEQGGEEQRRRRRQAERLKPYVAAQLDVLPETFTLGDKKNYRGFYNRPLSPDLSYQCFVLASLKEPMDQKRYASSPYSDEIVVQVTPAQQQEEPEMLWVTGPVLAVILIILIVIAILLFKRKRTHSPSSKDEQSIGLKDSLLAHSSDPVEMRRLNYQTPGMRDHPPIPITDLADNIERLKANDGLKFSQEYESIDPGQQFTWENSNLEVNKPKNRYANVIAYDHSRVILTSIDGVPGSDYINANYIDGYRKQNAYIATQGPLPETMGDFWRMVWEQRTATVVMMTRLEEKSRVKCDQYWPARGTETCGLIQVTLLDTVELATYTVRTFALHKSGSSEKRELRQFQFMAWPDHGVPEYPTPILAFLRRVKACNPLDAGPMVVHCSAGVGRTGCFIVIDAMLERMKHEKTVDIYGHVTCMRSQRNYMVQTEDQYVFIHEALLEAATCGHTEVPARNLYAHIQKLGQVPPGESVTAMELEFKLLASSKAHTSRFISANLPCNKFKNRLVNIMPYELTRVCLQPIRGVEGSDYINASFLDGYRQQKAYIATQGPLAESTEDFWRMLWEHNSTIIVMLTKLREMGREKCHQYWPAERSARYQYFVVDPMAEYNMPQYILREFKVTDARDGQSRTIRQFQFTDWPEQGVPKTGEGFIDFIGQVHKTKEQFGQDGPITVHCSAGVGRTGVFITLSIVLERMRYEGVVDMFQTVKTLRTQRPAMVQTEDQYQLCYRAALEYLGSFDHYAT

Structure (SMILES): O=C(CCc1c[nH]c2ccccc12)N[C@@H](Cc1ccc(OCc2ccccc2)cc1)c1nc(C(=O)Nc2cc(F)ccc2C(=O)O)c(-c2ccccc2)s1
- IC50 [1]: 1.62 µM
- IC50 [2]: > 20 µM
- IC50 [3]: 12.6 µM
- inhibition [4]: Dose-dependent effect
- inhibition [5]: 86%
- inhibition [6]: 40%
- inhibition [7]: Dose-dependent effect
- inhibition [8]: inactive
- Ratio IC50 (Homo sapiens): 2.6
- IC50 [9]: 1.42 µM
